Test [1] concerns Plasmodium falciparum. The test can be described thus: In vitro antimalarial activity against Plasmodium falciparum Indochina W2. The class given is functional, organism-based. In a few lines:
(§1)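 Compound dissolved in DMSO and 70% ethanol, then diluted in RPMI 1640 with 10% human plasma and tested over (1.56-100) × 10^-9 M. Parasites at 0.5% parasitemia, 1% hematocrit, incubated 24 h with compound before [3H]hypoxanthine was added, then a further 18 h. Read-out is [3H]hypoxanthine uptake. IC50 obtained by nonlinear regression of concentration-response data.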

In test [2] the test system is Plasmodium berghei. The test is described as follows: Antimalarial activity for Plasmodium berghei infected mice (Mus musculus) (n=5) at 320 mg/kg/day. It counts as functional.
The subject of test [3] is Plasmodium berghei. The test can be described thus: Antimalarial activity for Plasmodium berghei infected mice (Mus musculus) (n=5) at 20 mg/kg/day. It counts as functional.
For test [4], the system named is Plasmodium berghei. The test is described as follows: Antimalarial activity for Plasmodium berghei infected mice (Mus musculus) (n=5) at 80 mg/kg/day. It counts as functional.
Test [5] deals with Plasmodium falciparum. The test can be described thus: In vitro antimalarial activity against Plasmodium falciparum D6 Sierra Leone. The class given is functional, organism-based. In a few lines: as §1

Molecules are shown by their SMILES. ≈ marks a conversion by molar mass, not a printed value.

As usually defined, the IC50 is the concentration at which inhibition is half-maximal. As for `C[C@@H]1CC[C@H]2[C@@H](C)C(=O)O[C@@H]3O[C@@]4(C)CC[C@@H]1[C@]32OO4` [ARTEMISININ], the IC50 in the test on Plasmodium falciparum [1] came out at 0.00068 µg/mL (≈ 0.00241 µM).
`CC(=O)O[C@@H]1[C@@H](OC(C)=O)[C@@H](C)O[C@H](COC(=O)CO[C@H]2O[C@@H]3O[C@@]4(C)CC[C@H]5[C@H](C)CC[C@@H]([C@H]2C)[C@@]35OO4)[C@H]1OC(C)=O`: the “No. of mice cured” value in the test with Plasmodium berghei [2] is 5; with Plasmodium berghei [3] it was 0; with Plasmodium berghei [4], 0. Further, the results for the IC50 with Plasmodium falciparum [1] and in the test on Plasmodium falciparum [5] were 0.00019 µg/mL (≈ 0.000302 µM) and 0.00248 µg/mL (≈ 0.00394 µM), respectively.
Consider `C[C@H]1[C@@H](O[C@@H]2O[C@H](CO)[C@@H](O[C@@H]3O[C@H](CO)[C@@H](O)[C@H](O)[C@H]3O)[C@H](O)[C@H]2O)O[C@@H]2O[C@@]3(C)CC[C@H]4[C@H](C)CC[C@@H]1[C@@]24OO3`, for which the IC50 was 0.171 µg/mL (≈ 0.281 µM) with Plasmodium falciparum [1] and 0.71 µg/mL (≈ 1.17 µM) with Plasmodium falciparum [5].
Take `C[C@H]1[C@@H](O[Si](C)(C)C)O[C@@H]2O[C@@]3(C)CC[C@H]4[C@H](C)CC[C@@H]1[C@@]24OO3`: the results for the “No. of mice cured” value in the test on Plasmodium berghei [2], with Plasmodium berghei [3] and with Plasmodium berghei [4] were 4, 1 and 5, respectively. Also, the IC50 with Plasmodium falciparum [1] came out at 0.00042 µg/mL (≈ 0.00118 µM); in the test with Plasmodium falciparum [5], 0.00111 µg/mL (≈ 0.00311 µM).
Take `C[C@H]1[C@@H](O[C@@H]2O[C@H](CO)[C@@H](O)[C@H](O)[C@H]2O)O[C@@H]2O[C@@]3(C)CC[C@H]4[C@H](C)CC[C@@H]1[C@@]24OO3`: the IC50 with Plasmodium falciparum [1] stood at 0.0341 µg/mL (≈ 0.0763 µM); in the test on Plasmodium falciparum [5], 0.121 µg/mL (≈ 0.272 µM).
On the same counts, the results for `C[C@H]1[C@@H](O[C@@H]2O[C@H](CO)[C@H](O)[C@H](O)[C@H]2O)O[C@@H]2O[C@@]3(C)CC[C@H]4[C@H](C)CC[C@@H]1[C@@]24OO3` are 0.0356 µg/mL (≈ 0.0797 µM) and 0.0131 µg/mL (≈ 0.0294 µM).
